Source: PubChem BioAssay (Broad Institute)
ERAP1 inh: ERAP1 (human) enzyme inhibition; Q9NZ08; recombinant ERAP1, Leu-AMC fluorescence, 60 min; inhibition, % at 10.7 µM; hit rate 0.15% among 340,000; AID 652197;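 active means mean replicate inhibition of at least 30%, or all replicates individually reaching that 30% level; inactive means mean below 30% and not every replicate reaching it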;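 further: 0% = neutral control wells and 100% = L-leucinethiol positive control wells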
PGC1a acetyl inh: PGC1a acetylation modulation, inhibitor mode; U2OS PGC1a acetylation, AlphaScreen anti-acetyl-lysine; with virally co-expressed GCN5 acetyltransferase; inhibition, % at 15.6 µM; hit rate 0.17% among 350,000; AID 651687;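 active means every replicate shows inhibition of at least 40%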;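 further: 0% = neutral control wells and 100% = positive control wells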
FN deposit inh: fibronectin deposition inhibition; AH1F fibroblasts, Alexa488-fibronectin deposition fluorescence, overnight; inhibition, % at 12.6 µM; hit rate 0.086% among 350,000; AID 743247;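 active means mean inhibition across replicates of 30% or more, regardless of how many single replicates reach that level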;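 further: positive control wells lacked labelled fibronectin entirely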
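Material – AH1F fibroblast monolayer, labelled fibronectin deposition · Reagent – labelled fibronectin 24 nM · Timing – 1 h adhesion, overnight exposure · Measured by – fluorescence at 485 nm excitation, 525 nm emission · Read-out – inhibition of fibronectin deposition signal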
SIRT5 block: sirtuin-5 (human) deacylase inhibition; inhibition, % at 15 µM; Purified SirT5, succinyl-peptide AMC, trypsin-coupled fluorescence; Q9NXA8; hit rate 1.1% among 330,000; AID 652115; in the data active means inhibition above about 15%
FGF22 binding: shifts melting point of recombinant human FGF22 | AID 651658 | recombinant FGF22 thermal shift, SYPRO orange fluorescence; percent of sucrose octasulfate shift, DMSO zero | hit rate 1.5% among 340,000 | Q9HCT0 | activity (Tm shift, normalised), % at 9.99 µM;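 active means mean Tm shift, scaled 0 neutral to 100 positive control, at about 1.3% or above, every replicate too, limit read from the data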
Starred values were filed as active, the others as inactive. Compounds with a hit are over-represented: about 2.2% of the library has one in this group of screens.

Screening C[C@@H]1CCCCO[C@H](CN(C)C(=O)c2ccccc2)[C@H](C)CN([C@@H](C)CO)C(=O)c2cc(NC(=O)Nc3ccc(F)cc3)ccc2O1 returned ERAP1 inh -4, PGC1a acetyl inh 0, SIRT5 block 5 and FGF22 binding 1.3*.
Screening O=C(c1cccc(F)c1)N1CC2(C1)[C@H](c1ccccc1)[C@H](CO)N2C(=O)C1CC1 returned ERAP1 inh 1, PGC1a acetyl inh 6, FN deposit inh -7, SIRT5 block 1 and FGF22 binding 0.
CCC(=O)Nc1cc(-c2cc3ccccc3oc2=O)ccc1OC was read as ERAP1 inh 10, FN deposit inh -2, SIRT5 block -3 and FGF22 binding 43*.
For C[C@@H]1CN([C@@H](C)CO)S(=O)(=O)c2ccc(C3=CCCC3)cc2O[C@@H]1CN(C)C(=O)c1ccccn1 the results were ERAP1 inh -3, PGC1a acetyl inh 5, SIRT5 block -7 and FGF22 binding 0.
COc1ccc(S(=O)(=O)Nc2ccc3c(c2)C(=O)N([C@H](C)CO)C[C@H](C)[C@H](CN(C)C(=O)Nc2c(C)noc2C)OCCCC[C@H](C)O3)cc1 was read as ERAP1 inh -1, PGC1a acetyl inh -2, FN deposit inh 0, SIRT5 block 2 and FGF22 binding 1.3*.
Cc1ccnc(NC2CCCCC2)c1 was read as ERAP1 inh -1, PGC1a acetyl inh -7, FN deposit inh 11, SIRT5 block -5 and FGF22 binding 44*.
`O=C(C[C@H]1C[C@H](C(=O)N2CCOCC2)[C@@]2(CCC3CCCC3)c3[nH]c4cc(-c5ccco5)ccc4c3CCN2C1=O)NCc1ccco1` gave ERAP1 inh -3, PGC1a acetyl inh -7, FN deposit inh -3, SIRT5 block 28* and FGF22 binding 0.
Nc1c(C(=O)NCc2cccs2)nnn1CC(=O)Nc1cccc(Cl)c1 was read as ERAP1 inh -3, FN deposit inh 2, SIRT5 block -5 and FGF22 binding 43*.
Screening O=c1cc(-c2ccc(O)c(-c3c(O)cc(O)c4c(=O)cc(-c5ccc(O)cc5)oc34)c2)oc2cc(O)cc(O)c12 returned ERAP1 inh 6, FN deposit inh -6, SIRT5 block -4 and FGF22 binding 45*.
Screening CC(=O)N[C@@H]1CC[C@@H](CCNC(=O)C2CCCC2)O[C@@H]1CO returned ERAP1 inh 0, PGC1a acetyl inh 4, SIRT5 block -4 and FGF22 binding 0.
For CN(Cc1ccccc1)C(=O)c1ncn(Cc2ccccc2)c1C(=O)N(C)Cc1ccccc1 the results were ERAP1 inh -2, FN deposit inh 2, SIRT5 block 1 and FGF22 binding 0.
`N#Cc1cc(O)c(-n2nnc3ccccc32)cc1C#N` gave ERAP1 inh -2, PGC1a acetyl inh -6, FN deposit inh -3 and SIRT5 block -2.
For O=C(O)c1ccc(NC(=O)c2cccc(C(=O)Nc3ccc(C(=O)O)cc3)c2)cc1 the results were ERAP1 inh -29, FN deposit inh 24, SIRT5 block 33* and FGF22 binding 0.
For O=S(=O)(Nc1cccc(S(=O)(=O)N2CCCC2)c1)c1cccs1 the results were ERAP1 inh 4, FN deposit inh 2 and FGF22 binding 43*.
COC(=O)C1=C(C)N(Cc2ccc(C(F)(F)F)cc2)C(=NCc2ccccc2)NC1c1cccc(F)c1 (stereo not given) was read as ERAP1 inh -2, FN deposit inh 17 and FGF22 binding 44*.
Screening C[C@@H]1CCCCO[C@H](CN(C)CC2CCCCC2)[C@H](C)CN([C@@H](C)CO)C(=O)c2cc(NC(=O)Nc3cccc4ccccc34)ccc2O1 returned ERAP1 inh -3, PGC1a acetyl inh -14, SIRT5 block 0 and FGF22 binding 0.
For Cc1ccc(C)c(SCC(=O)NC(=O)NCc2ccccc2)c1 the results were PGC1a acetyl inh -4.
For C[C@@H]1CN([C@H](C)CO)C(=O)c2cc(C#Cc3cccc(F)c3)cnc2O[C@@H]1CN(C)Cc1ccccn1 the results were ERAP1 inh -2, PGC1a acetyl inh -2, FN deposit inh -7, SIRT5 block 1 and FGF22 binding 0.
For COc1cccc(/C=N/Nc2ccc(S(=O)(=O)O)cc2)c1O the results were PGC1a acetyl inh 5.
`CO[C@H]1CN(C)C(=O)c2cc(NC(C)=O)ccc2OC[C@@H](C)N(Cc2ccc(F)cc2)C[C@@H]1C` gave ERAP1 inh 1, PGC1a acetyl inh -7, SIRT5 block 3 and FGF22 binding 0.
For Cc1cc(C)n(-c2nc3ccccc3n3c(C)nnc23)n1 the results were ERAP1 inh 8, FN deposit inh -2, SIRT5 block -3 and FGF22 binding 0.
Screening N/C(=N\OC(=O)c1ccco1)c1ccccn1 returned ERAP1 inh 0, PGC1a acetyl inh 1, FN deposit inh -10, SIRT5 block -2 and FGF22 binding 43*.
Screening CCn1c2ccccc2c2cc(/C=N/NC(=O)c3ccc(O)cc3)ccc21 returned ERAP1 inh -4, FN deposit inh 9 and FGF22 binding 1.
Fc1ccc(CNC2CCN(Cc3ccccc3)CC2)cc1 was read as ERAP1 inh -3, PGC1a acetyl inh 9, FN deposit inh 4, SIRT5 block 21* and FGF22 binding 0.
`C=CCNC(=O)COc1ccc(S(=O)(=O)N2CCCC2)cc1` gave ERAP1 inh 4, PGC1a acetyl inh -1, FN deposit inh -21, SIRT5 block 5 and FGF22 binding 0.
For O=S(=O)(Nc1cccc(S(=O)(=O)N2CCCCC2)c1)c1ccccc1F the results were ERAP1 inh 1, PGC1a acetyl inh -28, FN deposit inh -3 and FGF22 binding 44*.
For COc1ccc(NC(=O)c2cc(C3CC3)nc3c2cnn3C(C)C)cc1OC the results were ERAP1 inh 3, PGC1a acetyl inh -12, FN deposit inh 1, SIRT5 block 16* and FGF22 binding 0.
COc1ccccc1-c1ccc2n(c1=O)C[C@@H]1[C@@H](CO)[C@H](C(=O)NCc3ccccc3F)N[C@H]21 was read as ERAP1 inh 0, SIRT5 block -8 and FGF22 binding 0.
CCCNC(=O)N1CC2(CN(C)C2)c2c(n(C)c3cc(OC)ccc23)[C@H]1CO was read as ERAP1 inh 1, PGC1a acetyl inh 4 and FGF22 binding 0.
